ChEMBL document CHEMBL4270612, “Discovery of dual GyrB/ParE inhibitors active against Gram-negative bacteria” (Eur J Med Chem, 2018)
In brackets after ≈: the same amount, converted by molar mass.

How the values were obtained:
DNA gyrase subunit B = DNA gyrase subunit B (Escherichia coli, UniProt P0AES6); assay: Inhibition of Escherichia coli GyrB (1 to 220 residues) expressed in Escherichia coli BL21(DE3)
[1] = target: DNA topoisomerase 4 subunit B (Escherichia coli K-12, UniProt P20083); assay: Inhibition of Escherichia coli ParE
DNA topoisomerase 4 subunit B, sequence (P20083 whole entry): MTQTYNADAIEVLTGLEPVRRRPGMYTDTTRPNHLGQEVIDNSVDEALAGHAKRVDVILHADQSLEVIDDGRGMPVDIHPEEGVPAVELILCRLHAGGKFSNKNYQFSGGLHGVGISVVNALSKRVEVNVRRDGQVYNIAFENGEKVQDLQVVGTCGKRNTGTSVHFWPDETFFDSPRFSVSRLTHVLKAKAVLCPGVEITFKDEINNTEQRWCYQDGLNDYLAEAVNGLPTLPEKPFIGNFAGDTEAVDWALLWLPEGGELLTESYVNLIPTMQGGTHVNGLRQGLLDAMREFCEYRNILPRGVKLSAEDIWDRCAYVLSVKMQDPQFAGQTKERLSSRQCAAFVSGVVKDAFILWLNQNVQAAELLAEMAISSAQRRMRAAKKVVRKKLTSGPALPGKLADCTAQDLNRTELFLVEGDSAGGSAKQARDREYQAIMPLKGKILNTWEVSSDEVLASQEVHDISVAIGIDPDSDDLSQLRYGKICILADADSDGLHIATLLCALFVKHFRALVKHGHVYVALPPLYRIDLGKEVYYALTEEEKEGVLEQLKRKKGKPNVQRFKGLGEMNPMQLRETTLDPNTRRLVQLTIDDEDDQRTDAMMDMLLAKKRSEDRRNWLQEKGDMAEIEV

[2] = Dissociation constant, acidic pKa of compound by pH metric method; format: physicochemical
Summary of the method: (§1)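 Potentiometric (pH-metric) titration on an automated titrator, Gold Standard pH metric assay, run in triplicate.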

[3] = Dissociation constant, basic pKa of compound by pH metric method; format: physicochemical; summary of the method: as §1
Acinetobacter baumannii [4] = assay: Antibacterial activity against Acinetobacter baumannii ARC3495 after 24 hrs by broth microdilution method; format: functional; conditions: ARC3495, 24 h
Summary of the method: (§2)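 Broth microdilution per CLSI. Bacterial suspension adjusted to 1×10^6 CFU/mL in cation-adjusted Mueller–Hinton broth and mixed 1:1 with 2-fold serial compound dilutions. Final DMSO 2.5% v/v. Plates incubated at 35 °C with shaking at 140 rpm for 24 h.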

Klebsiella pneumoniae = assay: Antibacterial activity against Klebsiella pneumoniae ARC1865 after 24 hrs by broth microdilution method; format: functional; conditions: ARC1865, 24 h; summary of the method: as §2
Streptococcus pneumoniae = assay: Antibacterial activity against Streptococcus pneumoniae ATCC 49619 after 24 hrs by broth microdilution method; format: functional; conditions: ATCC 49619, 24 h; summary of the method: as §2
Pseudomonas aeruginosa [5] = assay: Antibacterial activity against Pseudomonas aeruginosa ARC3504 after 24 hrs by broth microdilution method; format: functional; conditions: ARC3504, 24 h; summary of the method: as §2
Pseudomonas aeruginosa [6] = assay: Antibacterial activity against Pseudomonas aeruginosa ARC3511 after 24 hrs by broth microdilution method; format: functional; conditions: ARC3511, 24 h
Summary of the method: (§3)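 Broth microdilution per CLSI. Bacterial suspension adjusted to 1×10^6 CFU/mL in cation-adjusted Mueller–Hinton broth and mixed 1:1 with 2-fold serial compound dilutions. Plates incubated at 35 °C with shaking at 140 rpm for 24 h.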

Pseudomonas aeruginosa [7] = assay: Antibacterial activity against Pseudomonas aeruginosa ARC3514 after 24 hrs by broth microdilution method; format: functional; conditions: ARC3514, 24 h; summary of the method: as §3
Pseudomonas aeruginosa [8] = assay: Antibacterial activity against Pseudomonas aeruginosa ARC3606 after 24 hrs by broth microdilution method; format: functional; conditions: ARC3606, 24 h; summary of the method: as §2
Pseudomonas aeruginosa [9] = assay: Antibacterial activity against Pseudomonas aeruginosa ARC3611 after 24 hrs by broth microdilution method; format: functional; conditions: ARC3611, 24 h; summary of the method: as §2
Pseudomonas aeruginosa [10] = assay: Antibacterial activity against Pseudomonas aeruginosa ARC3727 after 24 hrs by broth microdilution method; format: functional; conditions: ARC3727, 24 h; summary of the method: as §3
Pseudomonas aeruginosa [11] = assay: Antibacterial activity against Pseudomonas aeruginosa ARC3916 after 24 hrs by broth microdilution method; format: functional; conditions: ARC3916, 24 h; summary of the method: as §2
Pseudomonas aeruginosa [12] = assay: Antibacterial activity against Pseudomonas aeruginosa ARC3925 after 24 hrs by broth microdilution method; format: functional; conditions: ARC3925, 24 h; summary of the method: as §3
Pseudomonas aeruginosa [13] = assay: Antibacterial activity against Pseudomonas aeruginosa ARC4063 after 24 hrs by broth microdilution method; format: functional; conditions: ARC4063, 24 h; summary of the method: as §3
Acinetobacter baumannii [14] = assay: Antibacterial activity against Acinetobacter baumannii ARC2781 after 24 hrs by broth microdilution method; format: functional; conditions: ARC2781, 24 h; summary of the method: as §3
Acinetobacter baumannii [15] = assay: Antibacterial activity against Acinetobacter baumannii ARC3485 after 24 hrs by broth microdilution method; format: functional; conditions: ARC3485, 24 h; summary of the method: as §2
Acinetobacter baumannii [16] = assay: Antibacterial activity against Acinetobacter baumannii ARC3657 after 24 hrs by broth microdilution method; format: functional; conditions: ARC3657, 24 h; summary of the method: as §2
[17] = Protein binding in human plasma; format: ADME, cell-free; conditions: read-out: PPB (converted)
[18] = Dissociation constant, pKa of compound by pH metric method; format: physicochemical; summary of the method: as §1

| SMILES | IC50 (DNA gyrase subunit B) [nM] | IC50 [1] [nM] | pKa [2] | pKa [3] | MIC (Acinetobacter baumannii [4]) [µg/mL] | MIC (Klebsiella pneumoniae) [µg/mL] | MIC (Streptococcus pneumoniae) [µg/mL] | MIC (Pseudomonas aeruginosa [5]) [µg/mL] | MIC (Pseudomonas aeruginosa [6]) [µg/mL] | MIC (Pseudomonas aeruginosa [7]) [µg/mL] | MIC (Pseudomonas aeruginosa [8]) [µg/mL] | MIC (Pseudomonas aeruginosa [9]) [µg/mL] | MIC (Pseudomonas aeruginosa [10]) [µg/mL] | MIC (Pseudomonas aeruginosa [11]) [µg/mL] | MIC (Pseudomonas aeruginosa [12]) [µg/mL] | MIC (Pseudomonas aeruginosa [13]) [µg/mL] | MIC (Acinetobacter baumannii [14]) [µg/mL] | MIC (Acinetobacter baumannii [15]) [µg/mL] | MIC (Acinetobacter baumannii [16]) [µg/mL] | fraction unbound [17] | other results |
| --- | --- | --- | --- | --- | --- | --- | --- | --- | --- | --- | --- | --- | --- | --- | --- | --- | --- | --- | --- | --- | --- |
| CCNC(=O)Nc1cc(-c2nc(C3CC3)cs2)c(-c2cc(-c3n[nH]c(=O)o3)cnc2N2C3CCC2CN(C)C3)cn1 | 2 | 3 | 6.7 | 7.9 | 0.5 (≈ 0.872 µM) | 16 (≈ 27.9 µM) | < 0.06 | 4 (≈ 6.97 µM) | 1 (≈ 1.74 µM) | 2 (≈ 3.49 µM) | 4 (≈ 6.97 µM) | 4 (≈ 6.97 µM) | 4 (≈ 6.97 µM) | 2 (≈ 3.49 µM) | 4 (≈ 6.97 µM) | 4 (≈ 6.97 µM) | 0.25 (≈ 0.436 µM) | 2 (≈ 3.49 µM) | 2 (≈ 3.49 µM) | 0.149 |  |
| CCNC(=O)Nc1cc(-c2nc(C(F)(F)F)cs2)c(-c2cc3ncccc3nc2N2C3CCC2CN(C)C3)cn1 | 7 | 14 |  |  | 2 (≈ 3.52 µM) | 64 (≈ 113 µM) | < 0.06 | 32 (≈ 56.3 µM) | 8 (≈ 14.1 µM) | 8 (≈ 14.1 µM) | 32 (≈ 56.3 µM) | 8 (≈ 14.1 µM) | 32 (≈ 56.3 µM) | 16 (≈ 28.1 µM) | 16 (≈ 28.1 µM) | 16 (≈ 28.1 µM) | 0.5 (≈ 0.879 µM) | 2 (≈ 3.52 µM) | 4 (≈ 7.03 µM) | 0.03 | pKa [18]: 7.8 |
| CCNC(=O)Nc1cc(-c2nc(C(F)(F)F)cs2)c(-c2cc(-c3n[nH]c(=O)o3)cnc2N2C3CCC2CN(C)C3)cn1 | 6 | 4 | 6.7 | 7.8 | 0.5 (≈ 0.831 µM) | 32 (≈ 53.2 µM) | < 0.06 | 8 (≈ 13.3 µM) | 2 (≈ 3.32 µM) | 4 (≈ 6.65 µM) | 8 (≈ 13.3 µM) | 4 (≈ 6.65 µM) | 4 (≈ 6.65 µM) | 4 (≈ 6.65 µM) | 8 (≈ 13.3 µM) | 8 (≈ 13.3 µM) | 0.25 (≈ 0.416 µM) | 2 (≈ 3.32 µM) | 2 (≈ 3.32 µM) | 0.211 |  |
